Screening results as filed in PubChem.
Only some compounds are listed: those with a hit (about 1.9% of all), similar ones and a draw of the others.
SUMO1 PPI mod = alters human SUMO1 binding to SIM partners; P63165; SUMO1 binding to a labelled peptide, TR-FRET, 1 h; inhibition, % at 20 µM; actives 0.33% (n = 360,000); AID 602429; in the data active = inhibition above about 37%
Target sequence (P63165 whole entry, looked up): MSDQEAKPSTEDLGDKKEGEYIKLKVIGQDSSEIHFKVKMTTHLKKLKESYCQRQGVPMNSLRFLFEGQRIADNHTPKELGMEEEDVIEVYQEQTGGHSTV
Scp1 inh = inhibitors of human Scp-1 phosphatase. Q9GZU7. Recombinant Scp1, phosphopeptide, malachite green phosphate absorbance. inhibition, % at 20 µM. actives 0.88% (n = 340,000). AID 493091;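 active = inhibition above about 50% at 20 µM, limit read from the data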;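 also: plate controls were DMSO wells with enzyme for no effect and wells lacking enzyme for full effect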
Target sequence (Q9GZU7 76-261 limits assumed): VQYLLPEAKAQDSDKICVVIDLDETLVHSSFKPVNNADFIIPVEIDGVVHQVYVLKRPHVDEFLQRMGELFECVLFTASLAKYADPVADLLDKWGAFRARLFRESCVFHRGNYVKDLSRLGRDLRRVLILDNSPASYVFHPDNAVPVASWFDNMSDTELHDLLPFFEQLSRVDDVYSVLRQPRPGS
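Times: enzyme reaction 45 min at room temperature, colour 5 min, stabilisation 30 min. Material: SCP-1 catalytic fragment, aa 76-261. Medium: Acidic Tris acetate buffer with magnesium and detergent. Signal: colorimetric free-phosphate detection, absorbance 630 nm. Read-out basis: % inhibition of SCP-1 phosphate liberation. Reagent: Phosphorylated 17-residue peptide substrate.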
SUMO HTRF inh = inhibitors of human SUMOylation (UBC9). actives 0.36% (n = 290,000). AID 2006. inhibition, % at 35 µM. HTRF SUMOylation assay, SAE1/SAE2 + UBC9, in vitro. P63279; in the data active = inhibition above about 50%, passing the limit was not always enough
Target sequence (P63279 whole entry, looked up): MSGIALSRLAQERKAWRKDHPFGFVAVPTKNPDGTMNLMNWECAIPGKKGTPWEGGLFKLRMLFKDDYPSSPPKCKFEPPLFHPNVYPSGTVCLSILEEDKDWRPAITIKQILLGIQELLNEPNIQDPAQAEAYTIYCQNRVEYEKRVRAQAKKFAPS
STEP block = blocks human striatal-enriched tyrosine phosphatase; P54829; recombinant STEP, OMFP fluorogenic substrate, fluorescence; inhibition, % at 20 µM; actives 0.25% (n = 360,000);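 active = inhibition at 20 µM, scaled per plate between control wells, above about 37%, limit read from the data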;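 also: 0% = DMSO with enzyme and substrate and 100% = substrate only without enzyme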
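Assay system: isolated STEP enzyme. Buffer or medium: pH 6.0 Bis-Tris with DTT and Tween 20. Also added: fluorogenic phosphatase substrate OMFP at 25 µM final. Dosing: 20 µM, 1% DMSO. Timing: 20 min reaction, room temperature, in the dark. Measured by: fluorescence intensity, excitation 480 nm, emission 540 nm. Evaluation: normalized % inhibition.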
DNMT1 block = blocks human DNA methyltransferase DNMT1; P26358; DNMT1 molecular beacon, Hinp1I cleavage, fluorescence; inhibition (reported as % activation of signal), % at 10 µM; actives 0.83% (n = 360,000); in the data active = inhibition above about 50%
LMPTP inh = LMPTP (human) inhibition | actives 0.22% (n = 360,000) | P24666 | inhibition, % at 20 µM | recombinant LMPTP-A, OMFP fluorogenic substrate, fluorescence intensity;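 active = compounds that cut the enzyme signal by at least half of the control window in the single-dose screen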;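 also: plate controls were DMSO wells with enzyme plus substrate for no effect and substrate without enzyme for full effect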
Target sequence (P24666 whole entry, looked up): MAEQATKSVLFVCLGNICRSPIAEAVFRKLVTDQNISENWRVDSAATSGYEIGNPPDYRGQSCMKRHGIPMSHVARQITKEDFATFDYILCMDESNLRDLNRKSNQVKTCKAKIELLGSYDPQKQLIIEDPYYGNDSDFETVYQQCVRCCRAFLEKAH
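Material: LMPTP-A; amount: 0.625 nM enzyme; doses: single 20 µM dose; times: reaction 50 min, room temperature, dark; technique: fluorescence intensity of OMFP turnover product; benchmarks: no-enzyme and uninhibited controls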
The depositor's hits bear a star; ? = inconclusive; . = not tested or not shown.

SMILES | SUMO1 PPI mod | Scp1 inh | SUMO HTRF inh | STEP block | DNMT1 block | LMPTP inh
COc1ccc(NC(=O)NCc2cccnc2)cc1 | -0.3 | -2.0 | 13.6 | -2.4 | 0.7 | -0.4
O=C1CSC(=S)N1/N=C/c1cc(Br)ccc1O | . | . | -11.4 | . | . | .
O=C(N/N=C/c1ccc([N+](=O)[O-])o1)c1cn(-c2ccccc2)nc1-c1ccc(Cl)cc1 | 7.9 | -2.8 | 44.4 | 2.1 | 50.1* | -0.3
Cc1ccc(/C=C/C2=Cc3c(sc(NC(=O)CSc4n[nH]c(N)n4)c3C#N)C(C)(C)C2)o1 | . | . | 70.2* | . | . | .
CC(=O)Nc1ccc(N/C(C)=C/C(=O)c2cccnc2)cc1 | -3.3 | -1.4 | 6.7 | 1.8 | 5.2 | -1.1
Cc1ccc(S(=O)(=O)N2CCOCC2)cc1C(=O)O | 1.4 | -1.8 | 8.9 | 13.9 | 0.9 | -0.8
COc1ccc(NC(=O)CN(C)C(=O)c2ccc(NS(=O)(=O)c3ccc4[nH]c(=O)[nH]c4c3)cc2)cc1 | 2.2 | -3.5 | . | -1.0 | -0.5 | -0.2
O=C(Oc1ccc2ccc(=O)oc2c1)c1ccccc1 | 7.5 | -5.1 | 15.1 | 5.0 | 4.3 | 6.6
Fc1cccc(Cc2c(-c3ccco3)nc3ccc(Br)cn23)c1 | 2.0 | . | . | 3.1 | 50.0* | 9.3
COc1ccc2cc(C(=O)N/N=C/c3sc4ccccc4c3O)ccc2c1 | -24.9 | 85.4* | -40.9 | 17.6 | -8.3 | 50.8*
COC(=O)C1=CO[C@@H](O[C@@H]2OC(CO)[C@@H](O)[C@@H](O)[C@@H]2O)C2C1CC[C@]2(C)O (stereo partly drawn) | 1.0 | 4.1 | . | -3.9 | -2.5 | 0.3
COc1ccc(C(=O)N2CCC(n3nccc3NC(=O)C3CC3)CC2)cc1F | -1.0 | -4.7 | 4.4 | -3.8 | 5.1 | -0.3
COc1cc(C2C=C(c3cccs3)Nc3ncnn32)cc(OC)c1OC (stereo not drawn) | -28.6 | -4.2 | 53.2* | -38.5 | 31.8 | -1.6
CCNCc1cc(Br)c(OCC(=O)Nc2ccccc2)c(OC)c1 | -0.3 | -9.0 | 9.0 | -2.5 | 7.5 | 0.3
O=C(COC(=O)c1ccc(-c2cnc3ccccc3n2)cc1)c1ccccc1 | 40.6* | -10.5 | 1.5 | -1.8 | 8.8 | -1.5
Cc1c(/C(O)=C2/C(=O)C(=O)N(CCN3CCOCC3)C2c2ccccn2)cnn1-c1ccccc1 (stereo not drawn) | -9.6 | -0.5 | 4.4 | 1.8 | -2.8 | -2.3
S=C(Nc1ccc2nc(-c3ccccn3)c(-c3ccccn3)nc2c1)N1CCCCC1 | -17.7 | -0.6 | 69.2* | 1.4 | -6.7 | 2.6
COc1cc(OC)c(-c2c3cc(O)c(=O)cc-3oc3cc(O)c(O)cc23)cc1OC | -77.2 | -7.4 | 80.1* | -206.1 | 17.4 | 22.0
C[N+]1(CC(O)COCC2COc3ccccc3O2)CCOCC1 (stereo not drawn) | 1.4 | 105.5* | 1.8 | -3.4 | 2.6 | -0.2
Cc1ccccc1-n1c(SCC(=O)NCc2cccs2)nc2ccccc2c1=O | 1.0 | -2.3 | 8.7 | -0.7 | -1.6 | -0.6
O=C(N/N=C1\C(=O)c2cccc3cccc1c23)c1ccc(O)cc1 | 41.3* | 23.9 | 28.6 | 10.1 | 44.1 | 16.9
Cc1c(C(=O)OCC(=O)N2CCC(C)CC2)oc2ccccc12 | 2.4 | -6.6 | . | 0.7 | 0.2 | -0.6
O=Cc1ccc(OCc2cn(CC(=O)c3ccc(O)cc3)nn2)cc1 | 1.8 | -13.8 | . | -4.0 | 5.2 | -1.2
Cc1ccc(NC(=O)CSCC(=O)Nc2ccccc2N2CCCC2)cc1 | 3.4 | 1.2 | . | 0.2 | -4.3 | 1.1
CSc1ccc(/C=N/N2CCN(Cc3ccccc3)CC2)cc1 | -3.7 | -4.9 | 10.3 | 2.7 | -2.4 | 0.6
SMILES | SUMO1 PPI mod | Scp1 inh | SUMO HTRF inh | STEP block | DNMT1 block | LMPTP inh
O=C(O)c1csc(N/N=C/c2ccc(Br)cc2)n1 | 4.9 | -1.4 | 9.6 | -1.3 | 13.3 | 58.5*
COC(=O)c1ccc(=O)c2nc3/c(=C/O)c(O)cc(=O)c3[nH]c12 | 4.7 | 58.2* | ? | 100.0* | 107.5* | 81.0*
O=C(O[C@@H]1OC2COC(=O)c3cc(O)c(O)c(O)c3-c3c(cc(O)c(O)c3O)C(=O)O[C@@H]([C@H]1O)[C@@H]2O)c1cc(O)c(O)c(O)c1 | 46.2* | 50.5* | 88.6* | 11.0 | 89.5* | 14.3
O=C(CCN1N=C(c2ccccc2)CCC1=O)NCC1COc2ccccc2O1 (stereo not drawn) | -1.0 | -13.2 | 19.4 | 0.8 | 0.7 | -1.9
O=C(Nc1ccccc1F)C1CCCN1S(=O)(=O)c1ccc(Cl)cc1 (stereo not drawn) | 7.8 | -5.7 | . | -1.7 | -2.3 | -1.2
O=C1/C(=C\c2cccc(O)c2O)SC(=S)N1Cc1ccccc1 | -10.7 | -19.6 | 1.4 | 18.3 | -22.2 | 3.8
CCCCNc1ccc(C(CC(N)=O)NC(=O)Cc2ccc(Br)cc2)cc1[N+](=O)[O-] (stereo not drawn) | -9.8 | -1.3 | 35.2 | 0.5 | 21.0 | 0.5
COc1ccc(-c2csc(N3CCN(c4cc(C)nc5ccccc45)CC3)n2)cc1OC | -12.8 | 3.5 | 0.8 | 2.8 | -10.3 | 84.2*
O=C(OCN1C(=O)c2ccccc2C1=O)c1cc(S(=O)(=O)N2CCOCC2)ccc1F | -3.3 | -1.2 | . | -1.1 | 1.1 | 0.3
Cc1cccc2nc(-c3ccccc3)nc(N[C@@H](CO)c3ccccc3)c12 | -3.2 | -10.7 | -35.5 | 1.8 | -13.3 | 54.5*
Cc1cc2nc3ccc(=[N+](C)C)cc-3sc2cc1N | 54.5* | -27.9 | -316.5 | 3.3 | 56.7* | 32.3
COc1ccc(-n2cccc2/C=C2\C(=N)N3N=C(c4ccco4)SC3=NC2=O)cc1 | 103.0* | 81.5* | 87.8* | 86.8* | 90.4* | 50.6*
COc1ccc(-c2nc3ccc(C)cn3c2NCc2ccccc2)cc1SC1CCCCC1 | -3.1 | 19.6 | . | 6.4 | 59.7* | 4.3
CC(C)Oc1ccc(-c2nc(NCC3CCCO3)c3ccccc3n2)cc1 (stereo not drawn) | 4.0 | -4.3 | 16.5 | 0.1 | 6.8 | 50.9*
COc1ccc(CNC(=O)COC(=O)c2cc(-c3ccco3)nc3ccccc23)cc1 | . | . | 56.7* | . | . | .
CC1(C)CC(=O)c2cnc3c(C#N)cnn3c2C1 | -2.0 | -5.3 | 16.2 | 0.1 | -0.5 | -0.3
CCn1c(SC(C)C(=O)O)nc2sc3c(c2c1=O)CCC3 (stereo not drawn) | 13.3 | 78.0* | -0.9 | 9.6 | 90.1* | 15.2
